ChEMBL document CHEMBL3596194, “Design, synthesis and biological evaluation of bivalent benzoxazolone and benzothiazolone ligands as potential anti-inflammatory/analgesic agents” (Bioorg Med Chem, 2015)
Active and inactive are the calls of the source. The rule behind the calls is not given here.

Assays:
Rattus norvegicus [1] = test: Antiinflammatory activity in albino rat assessed as inhibition of carrageenan-induced paw edema at 30 mg/kg, ip administered 1 hr prior to carrageenan challenge measured 4 hrs after induction of inflammation relative to control; format: functional
Outline: (§1)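 Adult albino rats of both sexes, 120–150 g, groups of five, pre-hydrated with 3 ml water orally. Compounds suspended in distilled water with few drops Tween 80, given ip 1 h before subplantar s.c. 1% carrageenan into right hind paw. Paw thickness measured by dial calipers, left paw as control. % inhibition = (1 – Lt/Lc) × 100 versus saline/Tween 80 group.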

Rattus norvegicus [2] = test: Antiinflammatory activity in albino rat assessed as inhibition of carrageenan-induced paw edema at 30 mg/kg, ip administered 1 hr prior to carrageenan challenge measured 1 hr after induction of inflammation relative to control; format: functional; outline: as §1
Rattus norvegicus [3] = test: Antiinflammatory activity in albino rat assessed as inhibition of carrageenan-induced paw edema at 30 mg/kg, ip administered 1 hr prior to carrageenan challenge measured 3 hrs after induction of inflammation relative to control; format: functional; outline: as §1
Rattus norvegicus [4] = test: Antiinflammatory activity in albino rat assessed as inhibition of carrageenan-induced paw edema at 30 mg/kg, ip administered 1 hr prior to carrageenan challenge measured 2 hrs after induction of inflammation relative to control; format: functional; outline: as §1
SK-MEL [5] = test: Cytotoxicity against human SK-MEL cells after 48 hrs by neutral red assay relative to control; format: cell-based
Outline: (§2)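 Cells grown in RPMI-1640 with 10% bovine calf serum and amikacin at 37°C, 5% CO₂. Seeded 25,000 cells/well, grown 24 h, then exposed to compounds diluted in serum-free medium for 48 h. Viability by Neutral Red uptake, % decrease versus vehicle control. IC50 from dose curves, triplicate means. Doxorubicin positive control.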

SK-OV-3 [6] = test: Cytotoxicity against human SKOV3 cells after 48 hrs by neutral red assay relative to control; format: cell-based; conditions: SK-OV-3, 48 h; outline: as §2
Vero [7] = test: Cytotoxicity against African green monkey Vero cells after 48 hrs by neutral red assay relative to control; format: cell-based; conditions: chlorocebus sabaeus; outline: as §2
BT-549 [8] = test: Cytotoxicity against human BT549 cells after 48 hrs by neutral red assay relative to control; format: cell-based; conditions: BT-549, 48 h; outline: as §2
KB [9] = test: Cytotoxicity against human KB cells after 48 hrs by neutral red assay relative to control; format: cell-based; outline: as §2
[10] = Cytotoxicity against pig LLC-PK11 cells after 48 hrs by neutral red assay relative to control; format: cell-based; conditions: Sus scrofa, LLC-PK11, 48 h; outline: as §2
SK-OV-3 [11] = test: Cytotoxicity against human SKOV3 cells up to 25 ug/ml after 48 hrs by neutral red assay relative to control; format: cell-based; conditions: sk-ov-3, 48 h
Outline: (§3)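 Cells grown in RPMI-1640 with 10% bovine calf serum and amikacin at 37 °C, 5% CO2. Seeded at 25,000 cells/well and grown 24 h, then exposed 48 h to samples diluted in serum-free medium. Viability by Neutral Red; % decrease vs vehicle; IC50 from dose curves. Triplicate runs, mean reported; doxorubicin as positive control.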

BT-549 [12] = test: Cytotoxicity against human BT549 cells up to 25 ug/ml after 48 hrs by neutral red assay relative to control; format: cell-based; conditions: bt-549, 48 h; outline: as §3
SW1353 = test: Antiinflammatory activity in human SW1353 cells assessed as inhibition of PMA-induced NF-kappaB activity up to 25 ug/ml incubated for 30 mins prior to PMA challenge measured after 8 hrs by luciferase reporter gene assay; format: cell-based
Outline: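 SW1353 chondrosarcoma cells grown in DMEM/F12 with 10% FBS at 37 °C, 5% CO2. Cells electroporated with an NF-κB luciferase plasmid (50 μg/mL, 160 V, one 70-ms pulse) and plated at 1.25 × 10⁵ cells/well. After 24 h, compound was added 30 min before PMA (70 ng/mL), then 8 h incubation. Luciferase read-out as % inhibition vs vehicle; IC50 from dose curves. Sp-1 served as a counter-screen.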

KB [13] = test: Cytotoxicity against human KB cells up to 25 ug/ml after 48 hrs by neutral red assay relative to control; format: cell-based; outline: as §3
[14] = Cytotoxicity against pig LLC-PK11 cells up to 25 ug/ml after 48 hrs by neutral red assay relative to control; format: cell-based, Sus scrofa; conditions: llc-pk11, 48 h; outline: as §3
SK-MEL [15] = test: Cytotoxicity against human SK-MEL cells up to 25 ug/ml after 48 hrs by neutral red assay relative to control; format: cell-based; outline: as §3
[16] = Antiinflammatory activity in human SW1353 cells assessed as inhibition of PMA-induced NF-kappaB activity incubated for 30 mins prior to PMA challenge measured after 8 hrs by luciferase reporter gene assay; format: cell-based
Outline: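 SW1353 cells in DMEM/F12 with 10% FBS, electroporated with NF-κB luciferase plasmid (160 V, one 70-ms pulse), plated at 1.25 × 10⁵ cells/well. After 24 h, graded compound concentrations added 30 min before PMA 70 ng/mL, then 8 h incubation. Luciferase read-out, % inhibition versus vehicle, IC50 from dose curves. Sp-1 reporter served as nonspecific control.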

Mus musculus = test: Antinociceptive activity in ip dosed Swiss mouse assessed as inhibition of acetic acid-induced writhing response administered 15 mins prior to acetic acid challenge measured for 20 mins relative to vehicle-treated control; format: functional, organism-based
Outline: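 Mice dosed i.p. with compound or vehicle 15 min before testing, or with indomethacin 3 mg/kg i.p. 30 min before. After 15 min habituation in an enclosure, 0.9% acetic acid given i.p. (1 ml/0.1 kg) and writhes counted for 20 min. Non-responders excluded; n = 4-6; mean ± SD.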

Vero [17] = test: Cytotoxicity against African green monkey Vero cells up to 25 ug/ml after 48 hrs by neutral red assay relative to control; format: cell-based; conditions: chlorocebus sabaeus; outline: as §3

Row | SMILES | inhibition in vivo at 30 mg/kg (Rattus norvegicus [1]) | inhibition in vivo at 30 mg/kg (Rattus norvegicus [2]) | inhibition in vivo at 30 mg/kg (Rattus norvegicus [3]) | inhibition in vivo at 30 mg/kg (Rattus norvegicus [4]) | IC50 (SK-MEL [5]) | IC50 (SK-OV-3 [6]) | IC50 (Vero [7]) | IC50 (BT-549 [8]) | IC50 (KB [9]) | IC50 [10] | Activity (SK-OV-3 [11]) | Activity (BT-549 [12]) | inhibition (SW1353) | Activity (KB [13]) | Activity [14] | Activity (SK-MEL [15]) | IC50 [16] | inhibition (Mus musculus) | Activity (Vero [17])
1 | O=C(c1ccccc1)c1ccc2n1CCC2C(=O)O (stereo not given) [KETOROLAC] | 79.3% | 70.5% | 75.4% | 74.2% | – | – | – | – | – | – | – | – | – | – | – | – | – | – | –
2 | COc1cccc2c1C(=O)c1c(O)c3c(c(O)c1C2=O)C[C@@](O)(C(=O)CO)C[C@@H]3O[C@H]1C[C@H](N)[C@H](O)[C@H](C)O1 [DOXORUBICIN] | – | – | – | – | 0.14 µM | 0.2 µM | 0.92 µM | 0.17 µM | 0.22 µM | 0.79 µM | – | – | – | – | – | – | – | – | –
3 | O=c1oc2ccccc2n1CCCCCN1CCN(CCCCn2c(=O)oc3ccccc32)CC1 | – | – | – | – | – | – | 17.6 µM | – | – | – | Non-toxic | Non-toxic | inactive | Non-toxic | Non-toxic | Non-toxic | – | – | –
4 | O=c1sc2ccccc2n1CCCCCN1CCN(CCn2c(=O)sc3ccccc32)CC1 | – | – | – | – | – | – | 23.8 µM | – | – | – | Non-toxic | Non-toxic | – | Non-toxic | Non-toxic | Non-toxic | 1.71 µM | – | –
5 | O=c1sc2ccccc2n1CCCCCCN1CCN(CCCCCCn2c(=O)sc3ccccc32)CC1 | 36.9% | 32.2% | 39.3% | 37.5% | – | 24.3 µM | – | 24.3 µM | 20.8 µM | – | – | – | – | – | Non-toxic | Non-toxic | 0.41 µM | Dose-dependent effect | Non-toxic
6 | c1ccc2oc(SCCCCN3CCN(CCCCSc4nc5ccccc5o4)CC3)nc2c1 | – | – | – | – | 25 µM | – | – | 22.5 µM | 25 µM | 23.5 µM | Non-toxic | – | – | – | – | – | 1.4 µM | – | Non-toxic
7 | c1ccc2sc(SCCCCN3CCN(CCCCSc4nc5ccccc5s4)CC3)nc2c1 | 47.1% | 59.9% | 63.4% | 64.3% | 17.5 µM | – | – | – | 25 µM | – | Non-toxic | Non-toxic | – | – | Non-toxic | – | 0.34 µM | Dose-dependent effect | Non-toxic
